Measurements published in ChEMBL document CHEMBL4732230, “Design, synthesis, and biological evaluation of 4-benzoylamino-1H-pyrazole-3-carboxamide derivatives as potent CDK2 inhibitors” (Eur J Med Chem, 2021).
Values belong to the compound of their own block, whether it stands above or below them. The source made the active and inactive calls. The rule behind the calls is not given here.

Experiments:
[1] = target: Cyclin-dependent kinase 1/cyclin B1 (Homo sapiens, UniProt P06493); type: protein-complex assay
Sequence of Cyclin-dependent kinase 1/cyclin B1 (P06493 whole entry): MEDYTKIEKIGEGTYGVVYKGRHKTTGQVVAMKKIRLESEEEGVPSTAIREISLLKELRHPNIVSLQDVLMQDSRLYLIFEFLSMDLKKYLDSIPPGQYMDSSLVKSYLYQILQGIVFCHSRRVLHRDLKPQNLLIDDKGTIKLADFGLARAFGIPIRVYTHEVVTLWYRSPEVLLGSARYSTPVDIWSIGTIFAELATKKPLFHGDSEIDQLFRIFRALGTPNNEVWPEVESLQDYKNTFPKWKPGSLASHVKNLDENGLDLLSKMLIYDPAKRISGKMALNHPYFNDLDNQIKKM
Sequence of Cyclin-dependent kinase 1/cyclin B1 (P14635 whole entry, further chain): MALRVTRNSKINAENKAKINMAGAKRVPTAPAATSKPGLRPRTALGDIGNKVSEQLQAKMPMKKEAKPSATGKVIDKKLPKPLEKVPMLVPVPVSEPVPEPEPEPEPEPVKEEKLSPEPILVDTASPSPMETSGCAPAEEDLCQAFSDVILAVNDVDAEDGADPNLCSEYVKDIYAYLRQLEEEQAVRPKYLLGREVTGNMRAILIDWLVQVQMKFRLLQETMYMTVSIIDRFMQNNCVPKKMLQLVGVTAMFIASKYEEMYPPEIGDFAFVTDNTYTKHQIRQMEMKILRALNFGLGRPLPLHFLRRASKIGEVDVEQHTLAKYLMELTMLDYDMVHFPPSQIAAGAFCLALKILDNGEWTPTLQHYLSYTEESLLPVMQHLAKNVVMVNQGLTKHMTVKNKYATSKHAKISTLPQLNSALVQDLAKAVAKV

CDK2/Cyclin A2 = CDK2/Cyclin A2 (Homo sapiens, UniProt P24941); assay: Inhibition of CDK2/cyclin A2 (unknown origin) using FAM-labeled peptide and ATP as substrate preincubated for 10 mins followed by substrate addition by mobility shift assay; type: protein-complex assay
A2058 [2] = assay: Antiproliferative activity against human A2058 cells assessed as reduction in cell viability measured after 96 hrs by Celltiter-Glo luminescent assay; type: functional, cell-based; conditions: A2058, 96 h
In short: (§1)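 Cells in DMEM (A2058, MRC5) or RPMI 1640 (MV4-11), each with 10% fetal bovine serum and 1% penicillin/streptomycin. Cells were plated in 96-well plates and exposed to serially concentrated compound for 96 h, with DMSO as control. Viability was read by CellTiter-Glo luminescence and IC50 derived.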

A2058 [3] = assay: Induction of cell cycle arrest in human A2058 cells assessed as accumulation at G2 phase at 0.2 uM after 24 hrs by propidium iodide/RNase staining based flow cytometric analysis (reference value: 21.19 %); type: functional
[4] = Cytotoxicity against human LX2 cells assessed as inhibition of cell growth at 100 uM measured after 96 hrs by Celltiter-Glo luminescent assay; type: cell-based
In short: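 LX2 cells grown in DMEM with 10% fetal bovine serum and 1% penicillin/streptomycin, plated in 96-well plates. They were treated with compound at […] or DMSO control for 96 h. Viability was read by CellTiter-Glo luminescence and expressed as percent inhibition.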

[5] = target: Cyclin-dependent kinase 2 (Homo sapiens) (UniProt P24941); assay: Inhibition of CDK2 in human A2058 cells assessed as downregulation of Mcl-1 expression at 0.1875 to 1.5 uM after 24 hrs by immunoblot analysis; type: cell-based; conditions: dose 0.1875-1.5 µM
A2058 [6] = assay: Induction of apoptosis in human A2058 cells assessed as early apoptotic cells at 0.2 uM measured after 48 hrs by Annexin V-FITC/propidium iodide staining based flow cytometry (reference value: 3.13 %); type: functional
CDK4/Cyclin D3 = CDK4/Cyclin D3 (Homo sapiens, UniProt P11802); assay: Inhibition of CDK4/cyclin D3 (unknown origin) using FAM-labeled peptide and ATP as substrate preincubated for 10 mins followed by substrate addition by mobility shift assay; type: protein-complex assay
A2058 [7] = assay: Induction of apoptosis in human A2058 cells assessed as upregulation of cleaved PARP level after 24 hrs by immunoblot analysis; type: functional, cell-based; conditions: dose 0.1875-1.5 µM
In short: (§2)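 A2058 cells treated with compound for 24 h and lysed. Lysates were run on 8% or 10% SDS-PAGE and transferred to nitrocellulose, then blocked in 5% milk/TBST for 60 min. Blots were probed overnight at 4 °C for cleaved caspase-3 or cleaved PARP, then with HRP secondary at 1:10,000 for 1 h. Detection was by ECL, with tubulin as loading control.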

A2058 [8] = assay: Induction of apoptosis in human A2058 cells assessed as necrotic cells at 1 uM measured after 48 hrs by Annexin V-FITC/propidium iodide staining based flow cytometry (reference value: 0.37 %); type: functional
A2058 [9] = assay: Induction of cell cycle arrest in human A2058 cells assessed as accumulation at G1 phase at 0.4 uM after 24 hrs by propidium iodide/RNase staining based flow cytometric analysis (reference value: 48.05 %); type: functional
CDK3/Cyclin E = CDK3/Cyclin E (Homo sapiens, UniProt Q00526); assay: Inhibition of CDK3/cyclin E1 (unknown origin) using FAM-labeled peptide and ATP as substrate preincubated for 10 mins followed by substrate addition by mobility shift assay; type: protein-complex assay
In short: (§3)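 Mobility shift assay in 50 mM HEPES pH 7.5 with 0.0015% Brij-35. Kinase was added to serially diluted compound in 10% DMSO and held 10 min at room temperature. FAM-labeled peptide and ATP were then added and the mixture incubated at 28 °C for the specified time. Reactions were stopped with EDTA-containing buffer.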

A2058 [10] = assay: Induction of apoptosis in human A2058 cells assessed as viable cells at 1 uM measured after 48 hrs by Annexin V-FITC/propidium iodide staining based flow cytometry (reference value: 94.6 %); type: functional; conditions: read-out: Activity
A2058 [11] = assay: Induction of apoptosis in human A2058 cells assessed as late apoptotic cells at 1 uM measured after 48 hrs by Annexin V-FITC/propidium iodide staining based flow cytometry (reference value: 1.85 %); type: functional
A2058 [12] = assay: Induction of cell cycle arrest in human A2058 cells assessed as accumulation at S phase at 0.4 uM after 24 hrs by propidium iodide/RNase staining based flow cytometric analysis (reference value: 30.76 %); type: functional
CDK9/cyclin T1 = CDK9/cyclin T1 (Homo sapiens, UniProt P50750); assay: Inhibition of CDK9/cyclin T1 (unknown origin) using FAM-labeled peptide and ATP as substrate preincubated for 10 mins followed by substrate addition by mobility shift assay; type: protein-complex assay
Sequence of CDK9/cyclin T1 (O60563 whole entry): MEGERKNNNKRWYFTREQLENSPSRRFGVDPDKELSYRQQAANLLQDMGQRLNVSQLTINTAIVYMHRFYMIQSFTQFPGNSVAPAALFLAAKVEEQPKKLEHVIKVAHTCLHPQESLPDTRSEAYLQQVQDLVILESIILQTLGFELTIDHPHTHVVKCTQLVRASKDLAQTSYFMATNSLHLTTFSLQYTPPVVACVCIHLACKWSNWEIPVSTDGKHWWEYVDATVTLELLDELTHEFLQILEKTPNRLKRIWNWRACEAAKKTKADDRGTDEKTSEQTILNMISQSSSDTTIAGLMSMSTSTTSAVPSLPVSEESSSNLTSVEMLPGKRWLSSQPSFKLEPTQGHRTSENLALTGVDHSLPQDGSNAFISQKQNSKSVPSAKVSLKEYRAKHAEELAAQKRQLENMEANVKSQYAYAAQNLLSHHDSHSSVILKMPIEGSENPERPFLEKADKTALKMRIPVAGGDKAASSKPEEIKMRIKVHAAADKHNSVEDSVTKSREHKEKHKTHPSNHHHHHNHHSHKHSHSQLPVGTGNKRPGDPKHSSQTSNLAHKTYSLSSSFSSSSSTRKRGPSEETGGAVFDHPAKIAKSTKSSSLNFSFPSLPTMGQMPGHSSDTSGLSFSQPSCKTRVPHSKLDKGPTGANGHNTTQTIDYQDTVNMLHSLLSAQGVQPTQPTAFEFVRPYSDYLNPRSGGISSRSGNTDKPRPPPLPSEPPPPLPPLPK
Sequence of CDK9/cyclin T1 (P50750 whole entry): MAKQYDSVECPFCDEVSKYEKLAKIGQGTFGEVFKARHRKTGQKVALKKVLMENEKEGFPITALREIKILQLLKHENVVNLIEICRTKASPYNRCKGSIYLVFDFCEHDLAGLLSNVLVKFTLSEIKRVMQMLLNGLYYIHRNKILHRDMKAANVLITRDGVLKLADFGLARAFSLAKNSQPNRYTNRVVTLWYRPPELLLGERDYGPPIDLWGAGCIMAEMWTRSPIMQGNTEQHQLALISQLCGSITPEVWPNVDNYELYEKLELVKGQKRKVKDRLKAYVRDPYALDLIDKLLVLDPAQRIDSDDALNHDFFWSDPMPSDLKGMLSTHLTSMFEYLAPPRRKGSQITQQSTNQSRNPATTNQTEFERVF

[13] = target: Cyclin-dependent kinase 2 (Homo sapiens) (UniProt P24941); assay: Inhibition of CDK2 in human MV4-11 cells assessed as downregulation of Mcl-1 expression at 0.1875 to 3 uM after 24 hrs by immunoblot analysis; type: cell-based; conditions: dose 0.1875-3 µM
In short: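 MV4-11 cells exposed to compound for 24 h. Lysates were resolved by 8% or 10% SDS-PAGE and blotted to nitrocellulose. Blots were probed with anti-Mcl-1 overnight at 4 °C, then HRP secondary at 1:10,000. Bands were developed by ECL, with GAPDH as loading control.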

A2058 [14] = assay: Induction of apoptosis in human A2058 cells assessed as viable cells at 0.4 uM measured after 48 hrs by Annexin V-FITC/propidium iodide staining based flow cytometry (reference value: 94.6 %); type: functional; conditions: read-out: Activity
[15] = target: Cyclin-dependent kinase 2 (Homo sapiens) (UniProt P24941); assay: Inhibition of CDK2 in human MV4-11 cells assessed as reduction in Rb phosphorylation at Ser807/811 at 0.375 to 6 uM by immunoblot analysis; type: cell-based; conditions: dose 0.375-6 µM, time lower […], time upper 48.0 hrs, TDE = time-dependent effect
In short: (§4)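 MV4-11 cells treated with compound for 24 h or 48 h. Lysates were separated on 8% or 10% SDS-PAGE and transferred to nitrocellulose. Membranes were immunoblotted for phospho-Rb Ser780, phospho-Rb Ser807/811 and total Rb, with β-actin as loading control. Detection used HRP secondary at 1:10,000 and ECL.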

A2058 [16] = assay: Induction of apoptosis in human A2058 cells assessed as late apoptotic cells at 0.2 uM measured after 48 hrs by Annexin V-FITC/propidium iodide staining based flow cytometry (reference value: 1.85 %); type: functional
A2058 [17] = assay: Induction of cell cycle arrest in human A2058 cells assessed as accumulation at G1 phase at 0.2 uM after 24 hrs by propidium iodide/RNase staining based flow cytometric analysis (reference value: 48.05 %); type: functional
A2058 [18] = assay: Induction of apoptosis in human A2058 cells assessed as early apoptotic cells at 0.4 uM measured after 48 hrs by Annexin V-FITC/propidium iodide staining based flow cytometry (reference value: 3.13 %); type: functional
A2058 [19] = assay: Induction of apoptosis in human A2058 cells assessed as late apoptotic cells at 0.4 uM measured after 48 hrs by Annexin V-FITC/propidium iodide staining based flow cytometry (reference value: 1.85 %); type: functional
A2058 [20] = assay: Induction of apoptosis in human A2058 cells assessed as upregulation of cleaved caspase-3 level after 24 hrs by immunoblot analysis; type: functional, cell-based; conditions: dose 0.1875-1.5 µM
In short: as §2

MRC5 = assay: Cytotoxicity against human MRC5 cells assessed as reduction in cell viability measured after 96 hrs by Celltiter-Glo luminescent assay; type: cell-based; conditions: MRC5, 96 h
In short: as §1

A2058 [21] = assay: Induction of apoptosis in human A2058 cells assessed as necrotic cells at 0.2 uM measured after 48 hrs by Annexin V-FITC/propidium iodide staining based flow cytometry (reference value: 0.37 %); type: functional
[22] = target: Cyclin-dependent kinase 2 (Homo sapiens) (UniProt P24941); assay: Inhibition of CDK2 in human MV4-11 cells assessed as reduction in Rb phosphorylation at Ser807/811 after 24 to 48 hrs by immunoblot analysis; type: cell-based; conditions: dose 0.375-6 µM, time lower […], time upper 48.0 hrs
In short: as §4

[23] = target: Cyclin-dependent kinase 2 (Homo sapiens) (UniProt P24941); assay: Inhibition of CDK2 in human MV4-11 cells assessed as reduction in Rb phosphorylation at Ser780 at 0.375 to 6 uM by immunoblot analysis; type: cell-based; conditions: dose 0.375-6 µM, time lower […], time upper 48.0 hrs, TDE = time-dependent effect
In short: as §4

A2058 [24] = assay: Induction of apoptosis in human A2058 cells assessed as necrotic cells at 0.4 uM measured after 48 hrs by Annexin V-FITC/propidium iodide staining based flow cytometry (reference value: 0.37 %); type: functional
A2058 [25] = assay: Induction of apoptosis in human A2058 cells assessed as early apoptotic cells at 1 uM measured after 48 hrs by Annexin V-FITC/propidium iodide staining based flow cytometry (reference value: 3.13 %); type: functional
MV4-11 = assay: Antiproliferative activity against human MV4-11 cells assessed as reduction in cell viability measured after 96 hrs by Celltiter-Glo luminescent assay; type: functional, cell-based; conditions: MV4-11, 96 h
In short: as §1

A2058 [26] = assay: Induction of cell cycle arrest in human A2058 cells assessed as accumulation at S phase at 0.2 uM after 24 hrs by propidium iodide/RNase staining based flow cytometric analysis (reference value: 30.76 %); type: functional
[27] = target: Cyclin-dependent kinase 2 (Homo sapiens) (UniProt P24941); assay: Inhibition of CDK2 in human MV4-11 cells assessed as reduction in Rb phosphorylation at Ser780 after 24 to 48 hrs by immunoblot analysis; type: cell-based; conditions: dose 0.375-6 µM, time lower […], time upper 48.0 hrs
In short: as §4

CDK7/Cyclin H/MNAT1 = CDK7/Cyclin H/MNAT1 (Homo sapiens, UniProt P50613); assay: Inhibition of CDK7/cyclinH/MAT1 (unknown origin) using FAM-labeled peptide and ATP as substrate preincubated for 10 mins followed by substrate addition by mobility shift assay; type: protein-complex assay
Sequence of CDK7/Cyclin H/MNAT1 (P51946 whole entry): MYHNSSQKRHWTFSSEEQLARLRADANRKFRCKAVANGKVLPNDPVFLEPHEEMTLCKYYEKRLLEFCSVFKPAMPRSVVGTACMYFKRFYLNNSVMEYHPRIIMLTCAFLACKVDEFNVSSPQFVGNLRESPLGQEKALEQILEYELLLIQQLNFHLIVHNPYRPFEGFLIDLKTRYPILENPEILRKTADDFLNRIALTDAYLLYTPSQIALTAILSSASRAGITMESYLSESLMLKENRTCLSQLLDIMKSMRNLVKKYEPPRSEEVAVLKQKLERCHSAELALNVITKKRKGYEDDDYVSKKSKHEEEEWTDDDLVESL
Sequence of CDK7/Cyclin H/MNAT1 (P50613 whole entry): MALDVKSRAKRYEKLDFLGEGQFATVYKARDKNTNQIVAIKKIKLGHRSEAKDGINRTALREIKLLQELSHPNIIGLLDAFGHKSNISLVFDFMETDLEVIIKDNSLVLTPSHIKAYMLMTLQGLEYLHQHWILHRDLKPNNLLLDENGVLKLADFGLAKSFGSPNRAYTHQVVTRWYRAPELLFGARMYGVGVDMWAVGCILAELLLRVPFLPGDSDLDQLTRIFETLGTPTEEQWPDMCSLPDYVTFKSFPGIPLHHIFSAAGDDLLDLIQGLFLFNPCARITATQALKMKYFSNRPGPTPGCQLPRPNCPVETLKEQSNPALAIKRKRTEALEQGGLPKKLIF
Sequence of CDK7/Cyclin H/MNAT1 (P51948 whole entry, further chain): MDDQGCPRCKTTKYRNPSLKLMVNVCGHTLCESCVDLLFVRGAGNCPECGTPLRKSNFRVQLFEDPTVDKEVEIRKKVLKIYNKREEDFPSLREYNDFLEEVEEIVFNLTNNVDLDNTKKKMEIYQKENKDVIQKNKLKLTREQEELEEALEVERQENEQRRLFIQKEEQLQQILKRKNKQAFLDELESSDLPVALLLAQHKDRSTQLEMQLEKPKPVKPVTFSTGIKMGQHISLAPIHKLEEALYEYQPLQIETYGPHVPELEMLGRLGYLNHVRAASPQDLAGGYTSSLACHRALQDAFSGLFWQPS
In short: as §3

CDK6/cyclin D3 = CDK6/cyclin D3 (Homo sapiens, UniProt Q00534); assay: Inhibition of CDK6/cyclin D3 (unknown origin) using FAM-labeled peptide and ATP as substrate preincubated for 10 mins followed by substrate addition by mobility shift assay; type: protein-complex assay
In short: as §3

A2058 [28] = assay: Induction of apoptosis in human A2058 cells assessed as viable cells at 0.2 uM measured after 48 hrs by Annexin V-FITC/propidium iodide staining based flow cytometry (reference value: 94.6 %); type: functional; conditions: read-out: Activity
CDK12/Cyclin K = CDK12/Cyclin K (Homo sapiens, UniProt Q9NYV4); assay: Inhibition of CDK12/cyclin K (unknown origin) using FAM-labeled peptide and ATP as substrate preincubated for 10 mins followed by substrate addition by mobility shift assay; type: protein-complex assay
Sequence of CDK12/Cyclin K (O75909 whole entry): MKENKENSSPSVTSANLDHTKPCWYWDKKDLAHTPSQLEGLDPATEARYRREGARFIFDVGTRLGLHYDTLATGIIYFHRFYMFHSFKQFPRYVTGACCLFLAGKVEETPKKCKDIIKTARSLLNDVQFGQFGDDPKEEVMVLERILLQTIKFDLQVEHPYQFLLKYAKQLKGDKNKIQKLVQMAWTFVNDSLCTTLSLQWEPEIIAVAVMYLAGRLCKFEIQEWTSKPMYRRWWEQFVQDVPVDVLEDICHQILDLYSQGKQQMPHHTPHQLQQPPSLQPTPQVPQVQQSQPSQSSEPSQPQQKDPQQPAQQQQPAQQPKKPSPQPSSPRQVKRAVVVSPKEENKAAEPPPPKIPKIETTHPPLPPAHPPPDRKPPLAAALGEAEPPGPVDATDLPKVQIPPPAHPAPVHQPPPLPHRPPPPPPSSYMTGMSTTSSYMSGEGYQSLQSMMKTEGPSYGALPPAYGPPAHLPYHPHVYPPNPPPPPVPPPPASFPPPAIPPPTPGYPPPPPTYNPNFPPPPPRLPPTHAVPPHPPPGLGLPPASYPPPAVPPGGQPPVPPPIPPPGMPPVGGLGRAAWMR
Sequence of CDK12/Cyclin K (Q9NYV4 whole entry): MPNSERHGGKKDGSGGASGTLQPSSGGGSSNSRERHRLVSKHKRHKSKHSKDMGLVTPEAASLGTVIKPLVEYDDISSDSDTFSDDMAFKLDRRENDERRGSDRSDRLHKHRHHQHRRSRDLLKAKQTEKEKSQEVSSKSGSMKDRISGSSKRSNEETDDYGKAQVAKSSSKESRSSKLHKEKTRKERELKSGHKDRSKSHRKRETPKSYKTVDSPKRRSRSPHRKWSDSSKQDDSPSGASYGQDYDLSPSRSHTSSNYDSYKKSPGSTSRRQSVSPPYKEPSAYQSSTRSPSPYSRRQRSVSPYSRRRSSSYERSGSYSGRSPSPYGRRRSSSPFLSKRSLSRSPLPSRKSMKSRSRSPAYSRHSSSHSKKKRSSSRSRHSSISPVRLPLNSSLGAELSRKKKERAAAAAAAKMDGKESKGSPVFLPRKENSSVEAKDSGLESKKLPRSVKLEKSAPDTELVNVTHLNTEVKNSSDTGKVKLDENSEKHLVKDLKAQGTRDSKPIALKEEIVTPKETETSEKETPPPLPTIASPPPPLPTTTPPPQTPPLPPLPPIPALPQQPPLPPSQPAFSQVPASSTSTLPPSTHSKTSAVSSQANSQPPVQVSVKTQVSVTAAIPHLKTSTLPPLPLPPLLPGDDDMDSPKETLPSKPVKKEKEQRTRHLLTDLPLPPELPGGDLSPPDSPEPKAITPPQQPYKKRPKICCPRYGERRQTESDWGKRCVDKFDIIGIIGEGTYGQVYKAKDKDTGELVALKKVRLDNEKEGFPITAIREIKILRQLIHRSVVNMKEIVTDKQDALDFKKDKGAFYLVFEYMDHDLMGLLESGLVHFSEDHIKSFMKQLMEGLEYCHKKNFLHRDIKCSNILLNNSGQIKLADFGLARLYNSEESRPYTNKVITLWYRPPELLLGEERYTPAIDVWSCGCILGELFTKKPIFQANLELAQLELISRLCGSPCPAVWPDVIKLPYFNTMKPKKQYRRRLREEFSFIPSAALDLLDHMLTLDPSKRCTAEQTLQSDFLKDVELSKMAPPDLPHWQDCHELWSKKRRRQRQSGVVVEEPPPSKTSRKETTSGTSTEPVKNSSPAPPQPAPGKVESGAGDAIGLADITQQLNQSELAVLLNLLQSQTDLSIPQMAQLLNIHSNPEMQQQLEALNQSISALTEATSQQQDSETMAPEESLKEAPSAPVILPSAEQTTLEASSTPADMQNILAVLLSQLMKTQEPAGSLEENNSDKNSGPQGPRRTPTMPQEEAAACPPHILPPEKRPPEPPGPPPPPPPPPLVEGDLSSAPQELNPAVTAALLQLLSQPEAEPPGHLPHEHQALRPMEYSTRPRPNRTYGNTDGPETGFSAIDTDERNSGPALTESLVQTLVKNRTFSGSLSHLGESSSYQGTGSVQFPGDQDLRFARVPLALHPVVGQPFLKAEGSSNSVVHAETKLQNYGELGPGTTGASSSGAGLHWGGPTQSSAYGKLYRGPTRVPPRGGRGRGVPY
In short: as §3

A2058 [29] = assay: Induction of cell cycle arrest in human A2058 cells assessed as accumulation at G2 phase at 0.4 uM after 24 hrs by propidium iodide/RNase staining based flow cytometric analysis (reference value: 21.19 %); type: functional

Compound: CN1CCC(CNC(=O)c2cccc(-c3ccc(F)c(C(=O)Nc4c[nH]nc4C(=O)Nc4ccc(F)cc4)c3F)c2)CC1
IC50 [1]: 743 nM
IC50 (CDK2/Cyclin A2): 82 nM
IC50 (A2058 [2]): 3340 nM

Compound: NC(=O)c1ccc(-c2ccc(F)c(C(=O)Nc3c[nH]nc3C(=O)Nc3ccc(F)cc3)c2F)cn1
Activity (A2058 [3]): 21.76%
inhibition at 96 h, 100 µM [4]: 32.5%
inhibition [5]: Active
Activity (A2058 [6]): 4.52%
IC50 (CDK4/Cyclin D3): 3.48 µM
Activity (A2058 [7]): Dose-dependent effect
Activity (A2058 [8]): 7.66%
Activity (A2058 [9]): 48.05%
IC50 (CDK3/Cyclin E): 113 nM
viability at 1 µM (A2058 [10]): 23.7%
Activity (A2058 [11]): 28.6%
Activity (A2058 [12]): 39.82%
IC50 (CDK9/cyclin T1): 1120 nM
inhibition [13]: Active
viability at 0.4 µM (A2058 [14]): 55.1%
inhibition [15]: Tde
Activity (A2058 [16]): 4.75%
IC50 [1]: 1020 nM
Activity (A2058 [17]): 36.89%
Activity (A2058 [18]): 21.7%
Activity (A2058 [19]): 14.6%
Activity (A2058 [20]): Dose-dependent effect
IC50 (MRC5): 54.8 µM
Activity (A2058 [21]): 3.41%
inhibition [22]: Dose-dependent effect
inhibition [23]: Tde
Activity (A2058 [24]): 8.32%
Activity (A2058 [25]): 40%
IC50 (MV4-11): 252 nM
Activity (A2058 [26]): 41.35%
inhibition [27]: Dose-dependent effect
IC50 (CDK7/Cyclin H/MNAT1): > 18 µM
IC50 (CDK6/cyclin D3): > 18 µM
viability at 0.2 µM (A2058 [28]): 87.3%
IC50 (CDK12/Cyclin K): > 18 µM
Activity (A2058 [29]): 41.44%
IC50 (CDK2/Cyclin A2): 58 nM
IC50 (A2058 [2]): 295 nM

Compound: O=C(NCCCN1CCOCC1)c1ccc(F)c(-c2ccc(F)c(C(=O)Nc3c[nH]nc3C(=O)Nc3ccc(F)cc3)c2F)c1
IC50 [1]: 1300 nM
IC50 (CDK2/Cyclin A2): 169 nM
IC50 (A2058 [2]): 943 nM

These reach a lower IC50 [1]. Values come first.

IC50 [1]: 537 nM
IC50 (CDK2/Cyclin A2): 76 nM
Compound: O=C(Nc1ccc(F)cc1)c1n[nH]cc1NC(=O)c1c(F)ccc(-c2cccc(CO)c2)c1F

IC50 [1]: 306 nM
IC50 (CDK2/Cyclin A2): 40 nM
Compound: O=C(Nc1ccc(F)cc1)c1n[nH]cc1NC(=O)c1c(F)ccc(-c2cccnc2)c1F
IC50 (A2058 [2]): 2940 nM
